# Measured values: ChEMBL document CHEMBL1136815, “Synthesis and in vitro evaluation of novel small molecule inhibitors of bacterial arylamine N-acetyltransferases (NATs)” (Bioorg Med Chem Lett, 2003)
# Assay: Inhibition constant of Mycobacterium smegmatis N-Acetyltransferase (MSNAT) -catalyzed acetylation with respect to isoniazid.
# Parameters: species or system Mycolicibacterium smegmatis
row,Ki,SMILES
1,70 µM,O=C1NC(=O)/C(=C2\CN(Cc3ccc4ccccc4c3)S(=O)(=O)c3ccccc32)S1

# Assay: In vitro inhibition of recombinant Mycobacterium smegmatis Arylamine N-Acetyltransferase (MSNAT) -catalyzed acetylation of isoniazid (INH); call rule not given here
# Parameters: species or system Mycolicibacterium smegmatis
# Procedure, shortened: (§1)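 Pure recombinant M. smegmatis NAT acetylating isoniazid with acetyl CoA as donor. Acetyl CoA hydrolysis rate followed with 5,5'-dithio-bis(2-nitrobenzoic acid), reading the thio-2-nitrobenzoic acid product spectrophotometrically at 412 nm. Half-maximal inhibitory concentration (IC50) taken from this rate.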
SMILES,IC50,Ki
O=C1NC(=O)/C(=C2\CN(Cc3ccc(/C=C/c4ccccc4)cc3)S(=O)(=O)c3ccccc32)S1,29 µM,14 µM
O=C1NC(=O)/C(=C2\CN(Cc3ccccc3)S(=O)(=O)c3ccccc32)S1,> 100 µM,
CCCCCCCCN1C/C(=C2/SC(=O)NC2=O)c2ccccc2S1(=O)=O,61 µM,43 µM
O=C1NC(=O)/C(=C2\CNS(=O)(=O)c3ccccc32)S1,> 100 µM,
O=C1NC(=O)/C(=C2\CN(CC3CC3)S(=O)(=O)c3ccccc32)S1,> 100 µM,
CCC(CC)CN1C/C(=C2/SC(=O)NC2=O)c2ccccc2S1(=O)=O,92 µM,
O=C1NC(=O)/C(=C2\CN(CCC3CCCCC3)S(=O)(=O)c3ccccc32)S1,82 µM,
O=C1NC(=O)/C(=C2\CN(CC3CCCCC3)S(=O)(=O)c3ccccc32)S1,205 µM,
O=C1NC(=O)/C(=C2\CN(Cc3ccc(Cl)s3)S(=O)(=O)c3ccccc32)S1,33 µM,26.7 µM
O=C1NC(=O)/C(=C2\CN(CCOc3ccccc3)S(=O)(=O)c3ccccc32)S1,> 100 µM,

# Now from value to molecule:
IC50,Ki,SMILES
> 100 µM,,O=C1NC(=O)/C(=C2\CN(Cc3ccccn3)S(=O)(=O)c3ccccc32)S1
> 100 µM,,C=C(C)CCN1C/C(=C2/SC(=O)NC2=O)c2ccccc2S1(=O)=O
> 100 µM,,CN1C/C(=C2/SC(=O)NC2=O)c2ccccc2S1(=O)=O
20 µM,14.4 µM,O=C1NC(=O)/C(=C2\CN(Cc3ccc(-c4ccccc4)cc3)S(=O)(=O)c3ccccc32)S1
22 µM,14.7 µM,CCCCCCCCCCN1C/C(=C2/SC(=O)NC2=O)c2ccccc2S1(=O)=O
65 µM,,O=C1NC(=O)/C(=C2\CN(Cc3ccc(Br)cc3)S(=O)(=O)c3ccccc32)S1

# Assay: In vitro inhibition of recombinant Mycobacterium smegmatis Arylamine N-Acetyltransferase (MSNAT) -catalyzed acetylation of isoniazid (INH); not active
# Parameters: species or system Mycolicibacterium smegmatis
# Procedure, shortened: as §1
row,IC50,SMILES
1,Not Active,O=C1CN(Cc2ccc3ccccc3c2)S(=O)(=O)c2ccccc21
2,Not Active,O=C1CSC(=O)N1 [THIAZOLIDINEDIONE]

# Assay: In vitro inhibition of recombinant Mycobacterium smegmatis N-Acetyltransferase (MSNAT) -catalyzed acetylation of isoniazid (INH).
# Parameters: species or system Mycolicibacterium smegmatis
# Procedure, shortened: as §1
row,IC50,SMILES
1,78 µM,O=C1NC(=O)/C(=C2\CN(Cc3ccc4ccccc4c3)S(=O)(=O)c3ccccc32)S1
